Source: ChEMBL document CHEMBL4765352, “Discovery of AdipoRon analogues as novel AMPK activators without inhibiting mitochondrial complex I” (Eur J Med Chem, 2020)
Activity calls are given as the source filed them. No cut-off for these calls is given here.

Columns and labels:
Huh-7 = experiment: Activation of AMPK in human HuH-7 cells assessed as increase in ACC phosphorylation at 1 to 20 uM measured after 2 to 12 hrs by Western blotting analysis; assay type: cell-based; conditions: filed as activator, dose 1-20 µM, time 2-12 hrs
How it was run: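 HepG2 and HuH-7 cells in medium with 10% FBS and penicillin/streptomycin at 37 °C, 5% CO₂. Treated with a range of concentrations for 2 h, or with 10 μM over a time course. Cells lysed in RIPA buffer with protease/phosphatase inhibitors; ~30 µg protein per lane blotted for p-AMPK, AMPK, p-ACC, ACC, with GAPDH or β-actin as loading control. Detected by ECL.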

HepG2 = experiment: Cytotoxicity against human HepG2 cells assessed as reduction in cell viability at 10 to 20 uM incubated for 72 hrs by MTT assay; assay type: cell-based; conditions: hepg2, 72 h, dose 10-20 µM
How it was run: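 MTT viability assay in C2C12, HepG2 and A549 cells. Exposure was 24 h or 72 h for C2C12 and 72 h for HepG2 and A549. Three replicates per group, compared with the 0 μM group by Student's t test.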

[1] = Metabolic stability in ICR/CD-1 mouse liver microsomes assessed as half life preincubated for 5 mins followed by NADPH addition and measured up to 45 mins by LC/MS analysis; assay type: ADME, Microsome; conditions: time 50 min
How it was run: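 Compound was preincubated with mouse (ICR/CD-1) or human liver microsomes in potassium phosphate buffer at 37 °C for 5 min, then NADPH was added to start the reaction. Samples were quenched with acetonitrile containing tolbutamide internal standard at 0, 5, 15, 30 and 45 min. Parent compound measured by LC/MS; ketanserin served as control.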

[2] = Toxicity in db/db mouse assessed as effect on body weight at 100 mg/kg, ig administered for 10 weeks; assay type: organism-based; conditions: in vivo, po, 1680 h
How it was run: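 db/db mice, 5 weeks old, grouped by matching baseline blood glucose and body weight. Dosed intragastrically once daily at 100 mg/kg in 0.5% methylcellulose; vehicle-treated db/db and db/m mice served as controls. Body weight and fasting blood glucose measured weekly. Serum ALT and AST measured after 10 weeks. Data given as mean ± SEM.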

[3] = Toxicity in C57BL/6 mouse assessed as change in gross morphology of heart at 50 to 200 mg/kg, ig administered for 4 weeks; assay type: organism-based; conditions: in vivo, po, 672 h, dose 50-200 mg/kg
How it was run: (§1)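 Male C57BL/6 mice (6 per group) given 50, 100 or 200 mg/kg intragastrically daily for 4 weeks. Saline-perfused hearts were weighed and examined for gross morphology, with representative hearts chosen by similar body weight. Heart weight was expressed relative to body weight and to tibia length.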

[4] = Toxicity in C57BL/6 mouse assessed as change in heart weight/body weight ratio at 50 to 200 mg/kg, ig administered for 4 weeks; assay type: organism-based; conditions: in vivo, po, 672 h, dose 50-200 mg/kg; how it was run: as §1
Mus musculus = experiment: Activation of AMPK in normal lean C57BL/6 mouse assessed as increase in phosphorylated AMPK level in heart tissue at 100 mg/kg, ig administered for 4 weeks by Western blot analysis; assay type: functional, organism-based
How it was run: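 Male C57BL/6 mice, 9 weeks old, dosed intragastrically once daily for 4 weeks alongside vehicle controls. Heart and skeletal muscle were homogenized in RIPA buffer with protease/phosphatase inhibitors and centrifuged at 10,600 g for 20 min. About 30 µg protein was blotted for p-AMPK and p-ACC and detected by ECL.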

CC(C)(Oc1ccc(Cl)cc1)C(=O)Nc1ccc(OCc2ccc(C#N)cc2)cc1
Activity (Huh-7): Active | Activity (HepG2): Toxic | half-life [1]: 36 min | Activity [2]: Non-Toxic | Activity [3]: Non-Toxic | Activity [4]: Non-Toxic | Activity (Mus musculus): inactive
